Experiments:
DNA = settings: traditional intercalators, typical range; cited from earlier work
[1] = molecular target: bovine serum albumin (BSA) (Bos taurus, UniProt P02769); experiment: UV-Vis titration with BSA; assay type: binding; settings: for standard Gibbs free energy change ΔG° of BSA binding: 298 K, ΔG° = -RTlnKapp
Outline: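 BSA stock was 3 mg/mL in Tris-HCl pH 7.2, made at 4 °C and quantified by ε280 = 44,300 M−1cm−1; 500 µL of stock was diluted with 1.00 mL buffer. Test compound (10−4 M stock in water) was added stepwise up to 6.83–10.18 µM, with 2 min equilibration at 298 K per step and readings at 280 nm. Kapp = intercept/slope of 1/(A−A0) versus 1/[Ligand]. ΔG° = −RTlnKapp (R 1.987 cal mol−1 K−1, T 298 K).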

CT-DNA (calf thymus DNA) = experiment: UV-Vis titration with CT-DNA; assay type: binding; settings: 298 K; for apparent binding constant Kapp with CT-DNA: UV-Vis titration, Tris-HCl pH 7.2; for standard Gibbs free energy change ΔG° of CT-DNA binding: ΔG° = -RTlnKapp
Outline: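 CT-DNA stock was 1.5 mg/mL in Tris-HCl pH 7.2, made at 4 °C, with A260/A280 of 1.8–1.9; it was quantified by ε260 = 6600 M−1cm−1. 50 µL of stock was added to 1.45 mL buffer. Test compound (10−4 M stock in water) was added stepwise up to 9.09–13.29 µM, with 2 min at 298 K per step and absorbance read at 260 nm. Kapp = intercept/slope of the 1/(A−A0) versus 1/[Ligand] plot. ΔG° = −RTlnKapp at 298 K.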

Lipophilicity = assay type: physicochemical; settings: 2-octanol/water
Outline: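 Shake-flask partition used 2-octanol and doubly distilled water 1:1 v/v (10 mL total) with 0.001 g test compound. The mixture was shaken overnight, left to equilibrate 1 h, and the phases separated. Compound in each phase was quantified by UV-Vis. log P was taken from the octanol/water concentration ratio.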

[2] = DPPH free radical scavenging assay; assay type: biochemical; settings: standard control, compared with 3a-c
Outline: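 DPPH stock was 0.1 mM in ethanol. Test compound solutions at 10, 25, 50, 100, 250, 500 and 1000 µg/mL (concentrations before mixing) were each mixed 1:1 v/v with the DPPH solution. Mixtures were vortexed 10 s and kept in the dark at room temperature for 30 min, then absorbance was read at 517 nm. Ascorbic acid was the reference antioxidant. Scavenging was calculated from absorbance by equation.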

Chain of bovine serum albumin (BSA) (P02769 25-607): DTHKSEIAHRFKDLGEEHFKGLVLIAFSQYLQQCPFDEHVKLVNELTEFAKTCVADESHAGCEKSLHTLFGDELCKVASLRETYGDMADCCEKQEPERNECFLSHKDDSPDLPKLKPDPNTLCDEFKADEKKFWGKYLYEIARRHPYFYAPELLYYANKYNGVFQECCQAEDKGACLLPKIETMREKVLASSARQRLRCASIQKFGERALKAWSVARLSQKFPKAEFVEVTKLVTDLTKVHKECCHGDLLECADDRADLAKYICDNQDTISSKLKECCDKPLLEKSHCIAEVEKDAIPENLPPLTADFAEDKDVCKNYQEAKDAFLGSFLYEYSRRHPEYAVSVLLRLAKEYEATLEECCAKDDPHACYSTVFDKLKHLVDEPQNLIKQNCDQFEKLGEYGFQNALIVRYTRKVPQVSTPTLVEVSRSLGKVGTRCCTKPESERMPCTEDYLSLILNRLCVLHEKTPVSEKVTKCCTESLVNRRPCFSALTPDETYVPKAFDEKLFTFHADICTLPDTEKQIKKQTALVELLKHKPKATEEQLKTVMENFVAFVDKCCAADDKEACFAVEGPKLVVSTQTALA

For [Ru(phen)DPPZ], which “binding constant Kb with DNA” value (DNA) is on record?
Its value is 10^6 to 10^7 M^− 1.

Which results are given for `O=C1Nc2ccccc2/C1=N/N=C/c1cccc([N+](=O)[O-])c1` [3a, (Z)−3-(((E)−3-nitrobenzylidene)hydrazineylidene)indolin-2-one]?
Kd [1]: 151 µM; standard Gibbs free energy change ΔG° of BSA binding [1]: -5.21 kcal/mol; apparent binding constant Kapp with CT-DNA (CT-DNA (calf thymus DNA)): 1.01 × 10^4 M^− 1; standard Gibbs free energy change ΔG° of CT-DNA binding (CT-DNA (calf thymus DNA)): -5.46 kcal/mol; logP (Lipophilicity): 1.29

Which Kd [1] does the source give for `COc1ccccc1/C=N/N=C1\C(=O)Nc2ccccc21` [3b, (Z)−3-(((E)−2-methoxybenzylidene)hydrazineylidene)indolin-2-one] here?
The Kd was 136 µM.

What about the “standard Gibbs free energy change ΔG° of BSA binding” value [1] of the same compound?
The value was -5.27 kcal/mol.

What about the “apparent binding constant Kapp with CT-DNA” value (CT-DNA (calf thymus DNA)) of the same compound?
The value was 1.17 × 10^4 M^− 1.

What about the “standard Gibbs free energy change ΔG° of CT-DNA binding” value (CT-DNA (calf thymus DNA)) of the same compound?
Its value is -5.55 kcal/mol.

And the logP (Lipophilicity)?
Its logP is 2.3.

Which “binding constant Kb with DNA” value (DNA) does the source give for `CC[n+]1c(-c2ccccc2)c2cc(N)ccc2c2ccc(N)cc21` [ethidium bromide] here?
Its value is 10^6 to 10^7 M^− 1.

Which “DPPH free radical scavenging activity (in words)” value [2] does the source give for `O=C1O[C@H]([C@@H](O)CO)C(O)=C1O` [ascorbic acid, Ascorbic acid] here?
Its value is “highest scavenging activity”.

From article PMC12663558 (Scientific Reports, 2025)
